The source made the active and inactive calls. The calls are words filed in the database; no cut-off is given here.
Experiments:
Carbonic anhydrase 9 = Carbonic anhydrase 9 (Homo sapiens, UniProt Q16790); experiment: Inhibition of human carbonic anhydrase 9 assessed as inhibition constant incubated for 15 mins prior to testing by phenol red based stopped-flow CO2 hydration assay
U-87 MG [1] = experiment: Antiproliferative activity against human U-87 MG cells assessed as cell growth inhibition at 30 to 100 uM measured after 24 hrs under CoCl2-induced hypoxic condition by MTT assay; format: functional, cell-based; details: U-87MG ATCC, dose 30-100 µM
hTERT-BJ [2] = experiment: Cytotoxicity against human TERT-Bj-5ta cells assessed as reduction in cell viability at 300 uM measured after 24 hrs under CoCl2- induced hypoxic condition by MTT assay relative to control; format: cell-based
U-87 MG [3] = experiment: Antiproliferative activity against human U-87 MG cells assessed as cell survival rate at 300 uM measured after 24 hrs under CoCl2-induced hypoxic condition by MTT assay relative to control; format: functional, U-87MG ATCC; details: read-out: Survival
Summary of the method: (§1)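 MTT end-point assay. MTT (5 mg/mL in PBS) added for 4 h, formazan dissolved in DMSO, absorbance read at 560 nm. Viability given as % of untreated control (100%); mean ± SEM of three experiments.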

RT-4 [4] = experiment: Antiproliferative activity against human RT-4 cells assessed as cell survival rate at 100 uM measured after 24 hrs under CoCl2-induced hypoxic condition by MTT assay relative to control; format: functional; details: read-out: Survival; summary of the method: as §1
[5] = Antiproliferative activity against human WI-26 AV4 cells assessed as reduction in cell viability measured after 24 hrs by MTT assay; details: WI-26 AV4, 24 h
[6] = Antiproliferative activity against human WI-26 AV4 cells assessed as reduction in cell viability measured after 72 hrs by MTT assay; details: WI26VA4, 72 h
A-431 [7] = experiment: Antiproliferative activity against human A-431 cells assessed as cell survival rate at 100 uM measured after 24 hrs under CoCl2-induced hypoxic condition by MTT assay relative to control; format: functional; details: read-out: Survival; summary of the method: as §1
hTERT-BJ [8] = experiment: Cytotoxicity against human TERT-Bj-5ta cells assessed as reduction in cell viability at measured after 24 hrs under CoCl2- induced hypoxic condition by MTT assay; format: cell-based
A-431 [9] = experiment: Antiproliferative activity against human A-431 cells assessed as reduction in cell viability measured after 48 hrs by MTT assay; details: A-431, 48 h
A-431 [10] = experiment: Antiproliferative activity against human A-431 cells assessed as reduction in cell viability measured after 72 hrs by MTT assay; details: A-431, 72 h
[11] = Antiproliferative activity against human WI-26 AV4 cells assessed as reduction in cell viability measured after 48 hrs by MTT assay; details: WI-26 AV4, 48 h
A-431 [12] = experiment: Antiproliferative activity against human A-431 cells assessed as reduction in cell viability measured after 24 hrs by MTT assay; details: A-431, 24 h
RT-4 [13] = experiment: Antiproliferative activity against human RT-4 cells assessed as cell survival rate at 300 uM measured after 24 hrs under CoCl2-induced hypoxic condition by MTT assay relative to control; format: functional; details: read-out: Survival; summary of the method: as §1
A-431 [14] = experiment: Antiproliferative activity against human A-431 cells assessed as cell survival rate at 300 uM measured after 24 hrs under CoCl2-induced hypoxic condition by MTT assay relative to control; format: functional; details: read-out: Survival; summary of the method: as §1

| Compound | Ki (Carbonic anhydrase 9) [nM] | growth inhibition (GI) (U-87 MG [1]) | further results |
| --- | --- | --- | --- |
| CCOc1cccc2cc(S(N)(=O)=O)c(=O)oc12 | 51.5 | inactive | Activity (hTERT-BJ [2]): 55.97% |
| NS(=O)(=O)c1cc2ccccc2oc1=O | 65.1 | inactive | – |
| NS(=O)(=O)c1cc2cccc(F)c2oc1=O | 41.1 | inactive | viability at 300 µM (U-87 MG [3]): 57.9% |
| Cc1ccc2oc(=O)c(S(N)(=O)=O)cc2c1 | 47.4 | inactive | – |
| NS(=O)(=O)c1cc2cc(O)ccc2oc1=O | 66.4 | inactive | Activity (hTERT-BJ [2]): 65.75% |
| COc1ccc2cc(S(N)(=O)=O)c(=O)oc2c1 | 40.5 | inactive | – |
| NS(=O)(=O)c1cc2cc([N+](=O)[O-])ccc2oc1=O | 148 | inactive | – |
| NS(=O)(=O)c1cc2cc(F)ccc2oc1=O | 32.6 | inactive | – |
| NS(=O)(=O)c1cc2cc(Cl)cc(Cl)c2oc1=O | 518 | inactive | viability at 100 µM (RT-4 [4]): 43.5%; IC50 [5]: 74000 nM; IC50 [6]: 14400 nM; viability at 100 µM (A-431 [7]): 38.8%; Activity (hTERT-BJ [8]): Non-Toxic; IC50 (A-431 [9]): 20300 nM; IC50 (A-431 [10]): 35200 nM; IC50 [11]: 9540 nM; IC50 (A-431 [12]): 26900 nM; viability at 300 µM (RT-4 [13]): 15.1%; viability at 300 µM (A-431 [14]): 2.84%; viability at 300 µM (U-87 MG [3]): 54.1% |

— ChEMBL document CHEMBL4825703, “Investigation of 3-sulfamoyl coumarins against cancer-related IX and XII isoforms of human carbonic anhydrase as well as cancer cells leads to the discovery of 2-oxo-2H-benzo[h]chromene-3-sulfonamide - A new caspase-activating proapoptotic agent” (Eur J Med Chem, 2021)
